Experiments:
Type in all cases: functional
IGROV-1 = test: Cytotoxicity against human IGROV1 cells assessed as cell growth at 1 uM after 48 hrs by sulforhodamine B assay; details: IGROV-1, 48 h, read-out: Activity
786-0 = test: Cytotoxicity against human 786-0 cells assessed as cell growth at 100 uM after 48 hrs by sulforhodamine B assay; details: 786-0, 48 h, read-out: Activity
Procedure, shortened: (§1)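 NCI-60 five-dose screen. Cells were grown in RPMI 1640 with 5% FBS and 2 mM L-glutamine and preincubated 24 h. Compound (DMSO stock) was tested at 0.01, 0.1, 1, 10 and 100 µM for 48 h at 37 °C. Cells were fixed in situ with cold TCA (final 10%) and stained with 0.4% SRB. A515 was read, and percent growth was calculated against time-zero and control plates.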

UACC-257 = test: Growth inhibition of human UACC257 cells after 48 hrs by sulforhodamine B assay; details: UACC-257, 48 h; for CC50: read-out: LC50 (the source's name)
Procedure, shortened: (§2)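 Adherent NCI-60 lines were grown in RPMI 1640 with 5% FBS and 2 mM L-glutamine, plated at 5000–40,000 cells/well and preincubated 24 h. They were then exposed to five concentrations (0.01–100 µM, from a DMSO stock) for 48 h at 37 °C, 5% CO2. Cells were fixed with cold TCA (10% final, 60 min, 4 °C) and stained with 0.4% SRB. Dye was solubilized in 10 mM Tris base and A515 read. GI50 was derived from time-zero, control and treated absorbances.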

SK-OV-3 [1] = test: Cytotoxicity against human SKOV3 cells assessed as cell growth at 0.1 uM after 48 hrs by sulforhodamine B assay; details: SK-OV-3, 48 h, read-out: Activity
COLO 205 = test: Cytotoxicity against human COLO205 cells assessed as cell growth at 0.1 uM after 48 hrs by sulforhodamine B assay; details: COLO 205, 48 h, read-out: Activity; procedure, shortened: as §1
SNB-19 [2] = test: Cytotoxicity against human SNB19 cells assessed as cell growth at 10 '-5 M after 48 hrs by sulforhodamine B assay; details: SNB-19, 48 h, read-out: Activity
HCT-15 = test: Cytotoxicity against human HCT15 cells assessed as cell growth at 1 uM after 48 hrs by sulforhodamine B assay; details: HCT-15, 48 h, read-out: Activity
Procedure, shortened: (§3)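 Five-dose NCI panel run at 0.01, 0.1, 1, 10 and 100 µM. Cells were in RPMI 1640 with 5% FBS and 2 mM L-glutamine, seeded at 5000–40,000 cells/well and pre-incubated 24 h. Drug was diluted from a DMSO stock into medium with 50 µg/ml gentamicin. Exposure was 48 h at 37 °C, 5% CO2. Cells were fixed with cold TCA and stained with 0.4% SRB, read at 515 nm. Percent growth came from time-zero, control and test absorbances.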

SK-MEL-2 = test: Growth inhibition of human SK-MEL-2 cells after 48 hrs by sulforhodamine B assay; details: SK-MEL-2, 48 h; procedure, shortened: as §2
MOLT-4 [3] = test: Cytotoxicity against human MOLT4 cells assessed as cell growth at 0.1 uM after 48 hrs by sulforhodamine B assay; details: MOLT-4, 48 h, read-out: Activity
T47D = test: Cytotoxicity against human T47D cells assessed as cell growth at 1 uM after 48 hrs by sulforhodamine B assay; details: read-out: Activity
EKVX = test: Cytotoxicity against human EKVX cells assessed as cell growth at 0.1 uM after 48 hrs by sulforhodamine B assay; details: read-out: Activity; procedure, shortened: as §3
SF-268 = test: Cytotoxicity against human SF268 cells assessed as cell growth at 100 uM after 48 hrs by sulforhodamine B assay; details: SF-268, 48 h, read-out: Activity
HCC 2998 = test: Cytotoxicity against human HCC2998 cells assessed as cell growth at 1 uM after 48 hrs by sulforhodamine B assay; details: HCC 2998, 48 h, read-out: Activity; procedure, shortened: as §3
SNB-19 [4] = test: Cytotoxicity against human SNB19 cells assessed as cell growth at 100 uM after 48 hrs by sulforhodamine B assay; details: SNB-19, 48 h, read-out: Activity
DU-145 = test: Growth inhibition of human DU145 cells after 48 hrs by sulforhodamine B assay; details: DU-145, 48 h; for CC50: read-out: LC50 (the source's name); procedure, shortened: as §2
RXF 393 = test: Cytotoxicity against human RXF393 cells assessed as cell growth at 1 uM after 48 hrs by sulforhodamine B assay; details: RXF 393, 48 h, read-out: Activity
SK-MEL-5 = test: Cytotoxicity against human SK-MEL-5 cells assessed as cell growth at 0.01 uM after 48 hrs by sulforhodamine B assay; details: SK-MEL-5, 48 h, read-out: Activity
NCI-H522 = test: Cytotoxicity against human NCI-H522 cells assessed as cell growth at 10 uM after 48 hrs by sulforhodamine B assay; details: NCI-H522, 48 h, read-out: Activity
SK-MEL-28 = test: Cytotoxicity against human SK-MEL-28 cells assessed as cell growth at 10 '-5 M after 48 hrs by sulforhodamine B assay; details: SK-MEL-28, 48 h, read-out: Activity
SW-620 = test: Cytotoxicity against human SW620 cells assessed as cell growth at 0.1 uM after 48 hrs by sulforhodamine B assay; details: SW-620, 48 h, read-out: Activity
CCRF-CEM = test: Cytotoxicity against human CCRF-CEM cells assessed as cell growth at 1 uM after 48 hrs by sulforhodamine B assay; details: read-out: Activity
Procedure, shortened: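 CCRF-CEM suspension leukemia cells in RPMI 1640 with 5% FBS and 2 mM L-glutamine, plated 24 h before dosing. Five concentrations (0.01–100 µM) were applied from a DMSO stock for 48 h at 37 °C. Settled cells were fixed with 80% TCA (final 16%) and stained with SRB, with read-out at 515 nm. Percent growth was derived from time-zero and control absorbances.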

U-251 = test: Cytotoxicity against human U251 cells assessed as cell growth at 0.01 uM after 48 hrs by sulforhodamine B assay; details: U-251, 48 h, read-out: Activity
OVCAR-4 = test: Cytotoxicity against human OVCAR4 cells assessed as cell growth at 10 '-5 M after 48 hrs by sulforhodamine B assay; details: OVCAR-4, 48 h, read-out: Activity
SK-OV-3 [5] = test: Cytotoxicity against human SKOV3 cells assessed as cell growth at 100 uM after 48 hrs by sulforhodamine B assay; details: SK-OV-3, 48 h, read-out: Activity
MOLT-4 [6] = test: Cytotoxicity against human MOLT4 cells assessed as cell growth at 10 uM after 48 hrs by sulforhodamine B assay; details: MOLT-4, 48 h, read-out: Activity
UO-31 = test: Cytotoxicity against human UO31 cells assessed as cell growth at 10 uM after 48 hrs by sulforhodamine B assay; details: UO-31, 48 h, read-out: Activity
Malme-3M = test: Cytotoxicity against human MALME-3M cells assessed as cell growth at 1 uM after 48 hrs by sulforhodamine B assay; details: read-out: Activity
ACHN = test: Cytotoxicity against human ACHN cells assessed as cell growth at 10 uM after 48 hrs by sulforhodamine B assay; details: read-out: Activity; procedure, shortened: as §1
NCI-H322M = test: Cytotoxicity against human NCI-H322M cells assessed as cell growth at 100 uM after 48 hrs by sulforhodamine B assay; details: read-out: Activity

SMILES | growth at 1 µM (IGROV-1) [%] | growth at 100 µM (786-0) [%] | GI50 (UACC-257) [µM] | TGI (UACC-257) [µM] | CC50 (UACC-257) [µM] | growth at 0.1 µM (SK-OV-3 [1]) [%] | growth at 0.1 µM (COLO 205) [%] | growth at 10 µM (SNB-19 [2]) [%] | growth at 1 µM (HCT-15) [%] | TGI (SK-MEL-2) [µM] | growth at 0.1 µM (MOLT-4 [3]) [%] | growth at 1 µM (T47D) [%] | growth at 0.1 µM (EKVX) [%] | growth at 100 µM (SF-268) [%] | growth at 1 µM (HCC 2998) [%] | growth at 100 µM (SNB-19 [4]) [%] | GI50 (DU-145) [µM] | TGI (DU-145) [µM] | CC50 (DU-145) [µM] | growth at 1 µM (RXF 393) [%] | further results
Cc1ccc2nc(Nc3c(C)cccc3C)sc2c1 | 83 | 60 | > 100 | > 100 | > 100 | 104 | 112 | 59.5 | 48 | > 100 | 111 | 75 | 89 | 34 | 70 | 30 | > 100 | > 100 | > 100 | 52 | LC50 (concentration killing 50% of cells present at time zero) (SK-MEL-2): > 100 µM; growth at 0.01 µM (SK-MEL-5): 95%; growth at 10 µM (NCI-H522): 28%; growth at 10 µM (SK-MEL-28): 45.5%; growth at 0.1 µM (SW-620): 94%; growth at 1 µM (CCRF-CEM): 72%; growth at 0.01 µM (U-251): 97%; growth at 10 µM (OVCAR-4): 63%; growth at 100 µM (SK-OV-3 [5]): 54%; growth at 10 µM (MOLT-4 [6]): 56%; growth at 10 µM (UO-31): 49%; growth at 1 µM (Malme-3M): 57%; growth at 10 µM (ACHN): 59%; growth at 100 µM (NCI-H322M): 69%
Clc1cccc(Cl)c1Nc1nc2cccc(Cl)c2s1 | 55 | -90 | 1.35 | 3.1 | 7.09 | 99 | 94 | 13.8 | 59 | 3.35 | 109 | 46 | 82 | -56 | 70 | -63 | 1.41 | 2.75 | 5.39 | 45 | GI50 (SK-MEL-2): 1.43 µM; growth at 0.01 µM (SK-MEL-5): 94%; growth at 10 µM (NCI-H522): -71%; growth at 10 µM (SK-MEL-28): -48.1%; growth at 0.1 µM (SW-620): 91%; growth at 1 µM (CCRF-CEM): 62%; growth at 0.01 µM (U-251): 104%; growth at 10 µM (OVCAR-4): 6.72%; growth at 100 µM (SK-OV-3 [5]): -100%; growth at 10 µM (MOLT-4 [6]): -38%; growth at 10 µM (UO-31): -91%; growth at 1 µM (Malme-3M): 52%; growth at 10 µM (ACHN): -99%; growth at 100 µM (NCI-H322M): -95%
